Results: ChEMBL document CHEMBL1649316, “Using population pharmacokinetics to determine gentamicin dosing during extended daily diafiltration in critically ill patients with acute kidney injury” (Antimicrob Agents Chemother, 2010)

What was measured:
Format in all cases: ADME, organism-based
[1] = tested on: Homo sapiens; test: AUC (0 to 24 hrs) in critically ill patient with acute kidney injury at 5 mg/kg, iv administered every 24 hrs; set-up: time < 24 hr, dose 5 mg/kg, route intravenous; conditions: in vivo
Method in brief: (§1)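 Monte Carlo simulation in NONMEM from the final covariate population model. 1,000 simulated subjects per regimen, modelled on a person (70 kg, BMI 23.6 kg/m²). Weight-based doses were given at EDD-f start or 30 min, 1 h, 2 h or 4 h before a 10-h EDD-f session, every 24 h or every 48 h. Targets were Cmax and AUC0-24, assuming an MIC of 1 mg/liter.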

[2] = tested on: Homo sapiens; test: Cmax in critically ill patient with acute kidney injury at 5 mg/kg, iv administered as 1 hr infusion; set-up: dose 5 mg/kg, route intravenous; conditions: in vivo; method in brief: as §1
[3] = tested on: Homo sapiens; test: Cmax in critically ill patient with acute kidney injury at 6 mg/kg, iv administered every 48 hrs; set-up: dose 6 mg/kg, route intravenous; conditions: in vivo; method in brief: as §1
[4] = tested on: Homo sapiens; test: Cmax in critically ill patient with acute kidney injury at 5 mg/kg, iv administered every 24 hrs; set-up: dose 5 mg/kg, route intravenous; conditions: in vivo; method in brief: as §1
[5] = tested on: Homo sapiens; test: Cmax in critically ill patient with acute kidney injury at 4 mg/kg, iv administered as 30 mins infusion; set-up: dose 4 mg/kg, route intravenous; conditions: in vivo, 0.5 h; method in brief: as §1
[6] = tested on: Homo sapiens; test: AUC (0 to 24 hrs) in critically ill patient with acute kidney injury at 5 mg/kg, iv administered as 1 hr infusion; set-up: dose 5 mg/kg, route intravenous; conditions: in vivo; method in brief: as §1
[7] = tested on: Homo sapiens; test: AUC (0 to 24 hrs) in critically ill patient with acute kidney injury at 4 mg/kg, iv administered as 30 mins infusion; set-up: time < 24 hr, dose 4 mg/kg, route intravenous; conditions: in vivo; method in brief: as §1
[8] = tested on: Homo sapiens; test: Clearance in iv dosed critically ill patient with acute kidney injury during extended daily diafiltration; conditions: in vivo
Method in brief: (§2)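 Patients were 14 critically ill adults with AKI on EDD-f, 28 doses in total. Gentamicin was given as a 30-min central venous infusion. Arterial plasma was sampled predose and at 15, 30, 60, 120, 180, 300, 480 and 600 min, plus samples between EDD-f sessions. Plasma levels were measured by Synchron LX assay (LOD 0.3 mg/liter). A two-compartment NONMEM model (FOCE with interaction) was fitted with EDD-f as a covariate.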

[9] = tested on: Homo sapiens; test: Half life in iv dosed critically ill patient with acute kidney injury during extended daily diafiltration; conditions: in vivo; method in brief: as §2
[10] = tested on: Homo sapiens; test: Clearance iv dosed in critically ill patient with acute kidney injury; conditions: in vivo; method in brief: as §2
[11] = tested on: Homo sapiens; test: AUC (0 to 24 hrs) in critically ill patient with acute kidney injury at 6 mg/kg, iv administered every 48 hrs; set-up: time < 24 hr, dose 6 mg/kg, route intravenous; conditions: in vivo; method in brief: as §1
[12] = tested on: Homo sapiens; test: Half life in iv dosed critically ill patient with acute kidney injury; conditions: in vivo; method in brief: as §2

Sequence: GENTAMICIN
- AUC [1]: 135700 ng·h/mL
- Cmax [2]: > 10000 ng/mL
- Cmax [3]: > 10000 ng/mL
- Cmax [4]: > 10000 ng/mL
- AUC [5]: 70000 ng·h/mL
- Cmax [6]: > 10000 ng/mL
- AUC [7]: 70000 ng·h/mL
- CL [8]: 2.54 L/h
- t1/2 [9]: 13.8 h
- CL [10]: 0.23 L/h
- AUC [11]: 88700 ng·h/mL
- t1/2 [12]: 153.4 h
